{"source": "PubChem BioAssay AID1229", "about": "(Sanford-Burnham Center for Chemical Genomics, 2008)", "note": "About 10 (0.005%) of roughly 190,000 compounds were called active.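 The calls were made as follows: active = diaphorase activity raised at least twofold by the compound at 20 µM; inactive = activation factor below 2.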 The sample as a whole holds a higher share of actives than the screen did."}
{"assay": "compounds boosting diaphorase resazurin reduction – biochemical, uHTS, resorufin fluorescence, counter-screen for diaphorase-coupled primary assays, primary screen (AID 1229)", "conditions": "Diaphorase/resazurin coupled assay, 16 min, at 20 µM, hits give high values, 1 = vehicle wells, 0 = NADH-free wells", "in_short": "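test system = bacterial diaphorase enzyme (C. kluyveri) | quantity = enzyme 0.07 U/mL final | reagent = NADH substrate 0.114 mM plus resazurin dye 0.1 mM, final | incubation = 16 min enzyme reaction, ambient temperature | buffer or medium = HEPES pH 7.4 buffer with MgCl2 and Tween 20 | signal = fluorescence of resorufin, 544 nm excitation, 590 nm emission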"}
{"compound": "CC(C)(C)NC(=O)C(=O)NCc1ccncc1", "activation factor": "0.9 (inactive)"}
{"compound": "CC(=O)NCCn1c(SCC(=O)Nc2ccc(C)cc2)nc2ccccc2c1=O", "activation factor": "0.9 (inactive)"}
{"compound": "CNC(=S)NNC(=O)c1cccn(Cc2ccccc2)c1=O", "activation factor": "1 (inactive)"}
{"compound": "Cn1c(=O)cc(OCC(=O)N2CCN(c3ccccc3F)CC2)c2ccccc21", "activation factor": "0.9 (inactive)"}
{"compound": "Cc1nc([N+](=O)[O-])cn1CC(=O)Nc1ccc2c(c1)OCO2", "activation factor": "0.9 (inactive)"}
{"compound": "Cc1cc(C)n(-c2nnc(N3CCN(c4ccccc4)CC3)nn2)n1", "activation factor": "0.9 (inactive)"}
{"compound": "Cc1cccc(NC(=O)Nc2ccc3c(c2)OCO3)n1", "activation factor": "0.8 (inactive)"}
{"compound": "CCN(CC)CCOCCOc1ccc(Cl)c2ccccc12", "activation factor": "0.8 (inactive)"}
{"compound": "O=C(c1ccc(F)cc1)n1cc(C(=S)N2CCOCC2)c2ccccc21", "activation factor": "1 (inactive)"}
{"compound": "CCOc1ccc(C(C)=O)cc1COC(=O)c1cnc(Cl)c(Cl)c1", "activation factor": "0.8 (inactive)"}
{"compound": "Cc1cccc2cc3c(N)c(C(=O)N4CCCc5ccccc54)sc3nc12", "activation factor": "0.8 (inactive)"}
{"compound": "COc1ccc(C)cc1Nc1nc(-c2c(C)[nH]c3ccccc23)cs1", "activation factor": "0.9 (inactive)"}
{"compound": "O=C1NC2(CCCCCC2)C(=O)N1CCS(=O)(=O)Oc1ccccc1", "activation factor": "1 (inactive)"}
{"compound": "Cc1cccc(-n2c(Cc3cc(=O)[nH]c(=O)[nH]3)nnc2SCC(=O)Nc2cccc(C(F)(F)F)c2)c1", "activation factor": "1 (inactive)"}
{"compound": "Fc1cc(Br)ccc1NC(=S)Nc1cccnc1", "activation factor": "1 (inactive)"}
{"compound": "COc1ccc(C(=O)O/N=C(\\N)Cc2ccc(Cl)cc2Cl)cc1OC", "activation factor": "1 (inactive)"}
{"compound": "CC1CCCCC1NC(=O)COC(=O)Cc1ccc(Br)cc1", "note": "(stereo not drawn)", "activation factor": "0.9 (inactive)"}
{"compound": "COC(=O)CC1=NN(c2ccccc2)C(=O)C1", "activation factor": "1.1 (inactive)"}
{"compound": "O=C(NC(=S)Nc1ccc2oc(=O)ccc2c1)c1ccc(-c2cccc(Cl)c2Cl)o1", "activation factor": "1.1 (inactive)"}
{"compound": "CC1CCCCC1NC(=O)/C(C#N)=C/C=C/c1ccccc1[N+](=O)[O-]", "note": "(stereo not drawn)", "activation factor": "0.8 (inactive)"}
{"compound": "CN1C(=O)/C(=C/c2ccc(C(=O)NC3CCCC3)cc2)Oc2ccccc21", "activation factor": "1 (inactive)"}
{"compound": "CCOc1ccc(/C=C(/NC(=O)c2ccccc2)C(=O)NCCC(=O)O)cc1", "activation factor": "0.9 (inactive)"}
{"compound": "CCN(CC)CCNC(=O)c1sc2ncn(CC(=O)Nc3ccc(C)c(Cl)c3)c(=O)c2c1C", "activation factor": "0.9 (inactive)"}
{"compound": "S=C(Cc1ccc(Cl)cc1)N1CCOCC1", "activation factor": "1 (inactive)"}
{"compound": "Cc1ccc(C(=O)OC(C)CN2CCOCC2)cc1", "note": "(stereo not drawn)", "activation factor": "1 (inactive)"}
{"compound": "COc1cc(NC(=O)CSc2nnc3ccc(-c4ccncc4)nn23)cc(OC)c1", "activation factor": "0.8 (inactive)"}
{"compound": "O=S1(=O)CC/C(=N\\Nc2ccc(F)cc2)c2ccsc21", "activation factor": "0.9 (inactive)"}
{"compound": "Cc1ccc(S(=O)(=O)N(CC(=O)NN=C2CCN(C)CC2)c2ccc(F)cc2)cc1", "activation factor": "0.9 (inactive)"}
